Test results taken from ChEMBL document CHEMBL1687785, “ampG gene of Pseudomonas aeruginosa and its role in β-lactamase expression” (2010).
Values after ≈ are worked out from the molar mass of the structure shown.

Key:
Format in all cases: functional
[1] = tested on: Pseudomonas aeruginosa; assay: Antimicrobial activity against Pseudomonas aeruginosa isolate 1 obtained from cystic fibrosis patients after 16 to 20 hrs by broth microdilution method in presence of 120 uM carbonyl cyanide m-chlorophenyl-hydrazone
How it was run: (§1)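 CLSI broth microdilution in Mueller-Hinton broth with CCCP added from a 10 mM DMSO stock to 120 μM final, alongside 2-fold serial antibiotic dilutions. Inoculum from starter cultures grown to OD600 0.5. MIC is the lowest concentration preventing growth after 16-20 h at 37°C. Triplicate.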

[2] = tested on: Pseudomonas aeruginosa; assay: Antimicrobial activity against Pseudomonas aeruginosa isolate 1 obtained from cystic fibrosis patients after 16 to 20 hrs by broth microdilution method
How it was run: (§2)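 CLSI broth microdilution: 2-fold serial antibiotic dilutions in Mueller-Hinton broth, inoculated with about 10^4 cells per 100 μl from starter cultures grown to OD600 0.5. MIC is the lowest concentration preventing growth after 16-20 h at 37°C. Triplicate.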

[3] = tested on: Pseudomonas aeruginosa; assay: Antimicrobial activity against Pseudomonas aeruginosa isolate 2 obtained from cystic fibrosis patients after 16 to 20 hrs by broth microdilution method in presence of 120 uM carbonyl cyanide m-chlorophenyl-hydrazone
How it was run: (§3)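 CLSI broth microdilution in Mueller-Hinton broth with serial antibiotic dilutions. CCCP was added from a 10 mM DMSO stock to 120 μM final, then the bacterial culture was added as inoculum (about 10^4 cells from OD600 0.5 starter cultures). MIC was the lowest concentration preventing growth after 16 to 20 h at 37°C, run in triplicate.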

[4] = tested on: Pseudomonas aeruginosa; assay: Antimicrobial activity against Pseudomonas aeruginosa isolate 2 obtained from cystic fibrosis patients after 16 to 20 hrs by broth microdilution method
How it was run: (§4)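 CLSI broth microdilution in Mueller-Hinton broth, serial 2-fold antibiotic dilutions. Inoculum about 10^4 cells per well, taken from starter cultures grown to OD600 0.5. MIC was the lowest antibiotic concentration preventing growth after 16 to 20 h at 37°C. Each MIC was determined in triplicate.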

[5] = tested on: Pseudomonas aeruginosa; assay: Antimicrobial activity against Pseudomonas aeruginosa isolate 3 obtained from cystic fibrosis patients after 16 to 20 hrs by broth microdilution method in presence of 120 uM carbonyl cyanide m-chlorophenyl-hydrazone; how it was run: as §3
[6] = tested on: Pseudomonas aeruginosa; assay: Antimicrobial activity against Pseudomonas aeruginosa isolate 3 obtained from cystic fibrosis patients after 16 to 20 hrs by broth microdilution method; how it was run: as §4
[7] = tested on: Pseudomonas aeruginosa; assay: Antimicrobial activity against Pseudomonas aeruginosa isolate 4 obtained from cystic fibrosis patients after 16 to 20 hrs by broth microdilution method in presence of 120 uM carbonyl cyanide m-chlorophenyl-hydrazone; how it was run: as §3
[8] = tested on: Pseudomonas aeruginosa; assay: Antimicrobial activity against Pseudomonas aeruginosa isolate 4 obtained from cystic fibrosis patients after 16 to 20 hrs by broth microdilution method; how it was run: as §4
[9] = tested on: Pseudomonas aeruginosa; assay: Antimicrobial activity against Pseudomonas aeruginosa isolate 5 obtained from cystic fibrosis patients after 16 to 20 hrs by broth microdilution method in presence of 120 uM carbonyl cyanide m-chlorophenyl-hydrazone; how it was run: as §3
[10] = tested on: Pseudomonas aeruginosa; assay: Antimicrobial activity against Pseudomonas aeruginosa isolate 5 obtained from cystic fibrosis patients after 16 to 20 hrs by broth microdilution method; how it was run: as §4
[11] = tested on: Pseudomonas aeruginosa; assay: Antimicrobial activity against Pseudomonas aeruginosa isolate 6 obtained from cystic fibrosis patients after 16 to 20 hrs by broth microdilution method in presence of 120 uM carbonyl cyanide m-chlorophenyl-hydrazone; how it was run: as §3
[12] = tested on: Pseudomonas aeruginosa; assay: Antimicrobial activity against Pseudomonas aeruginosa isolate 6 obtained from cystic fibrosis patients after 16 to 20 hrs by broth microdilution method; how it was run: as §4
[13] = tested on: Pseudomonas aeruginosa; assay: Antimicrobial activity against Pseudomonas aeruginosa isolate 7 obtained from cystic fibrosis patients after 16 to 20 hrs by broth microdilution method in presence of 120 uM carbonyl cyanide m-chlorophenyl-hydrazone; how it was run: as §3
[14] = tested on: Pseudomonas aeruginosa; assay: Antimicrobial activity against Pseudomonas aeruginosa isolate 7 obtained from cystic fibrosis patients after 16 to 20 hrs by broth microdilution method; how it was run: as §4
[15] = tested on: Pseudomonas aeruginosa; assay: Antimicrobial activity against Pseudomonas aeruginosa isolate 8 obtained from cystic fibrosis patients after 16 to 20 hrs by broth microdilution method in presence of 120 uM carbonyl cyanide m-chlorophenyl-hydrazone; how it was run: as §3
[16] = tested on: Pseudomonas aeruginosa; assay: Antimicrobial activity against Pseudomonas aeruginosa isolate 8 obtained from cystic fibrosis patients after 16 to 20 hrs by broth microdilution method; how it was run: as §4
[17] = tested on: Pseudomonas aeruginosa; assay: Antimicrobial activity against Pseudomonas aeruginosa isolate 9 obtained from cystic fibrosis patients after 16 to 20 hrs by broth microdilution method in presence of 120 uM carbonyl cyanide m-chlorophenyl-hydrazone; how it was run: as §3
[18] = tested on: Pseudomonas aeruginosa; assay: Antimicrobial activity against Pseudomonas aeruginosa isolate 9 obtained from cystic fibrosis patients after 16 to 20 hrs by broth microdilution method; how it was run: as §4
[19] = tested on: Pseudomonas aeruginosa; assay: Antimicrobial activity against Pseudomonas aeruginosa isolate 10 obtained from cystic fibrosis patients after 16 to 20 hrs by broth microdilution method in presence of 120 uM carbonyl cyanide m-chlorophenyl-hydrazone; how it was run: as §1
[20] = tested on: Pseudomonas aeruginosa; assay: Antimicrobial activity against Pseudomonas aeruginosa isolate 10 obtained from cystic fibrosis patients after 16 to 20 hrs by broth microdilution method; how it was run: as §2
[21] = tested on: Pseudomonas aeruginosa; assay: Antimicrobial activity against Pseudomonas aeruginosa isolate 11 obtained from cystic fibrosis patients after 16 to 20 hrs by broth microdilution method in presence of 120 uM carbonyl cyanide m-chlorophenyl-hydrazone; how it was run: as §1
[22] = tested on: Pseudomonas aeruginosa; assay: Antimicrobial activity against Pseudomonas aeruginosa isolate 11 obtained from cystic fibrosis patients after 16 to 20 hrs by broth microdilution method; how it was run: as §2
[23] = tested on: Pseudomonas aeruginosa; assay: Antimicrobial activity against Pseudomonas aeruginosa isolate 12 obtained from cystic fibrosis patients after 16 to 20 hrs by broth microdilution method; how it was run: as §2
[24] = tested on: Pseudomonas aeruginosa; assay: Antimicrobial activity against Pseudomonas aeruginosa isolate 12 obtained from cystic fibrosis patients after 16 to 20 hrs by broth microdilution method in presence of 120 uM carbonyl cyanide m-chlorophenyl-hydrazone; how it was run: as §1
[25] = tested on: Pseudomonas aeruginosa; assay: Antimicrobial activity against Pseudomonas aeruginosa isolate 13 obtained from cystic fibrosis patients after 16 to 20 hrs by broth microdilution method in presence of 120 uM carbonyl cyanide m-chlorophenyl-hydrazone; how it was run: as §1
[26] = tested on: Pseudomonas aeruginosa; assay: Antimicrobial activity against Pseudomonas aeruginosa isolate 13 obtained from cystic fibrosis patients after 16 to 20 hrs by broth microdilution method; how it was run: as §2
[27] = tested on: Pseudomonas aeruginosa; assay: Antimicrobial activity against Pseudomonas aeruginosa isolate 14 obtained from cystic fibrosis patients after 16 to 20 hrs by broth microdilution method in presence of 120 uM carbonyl cyanide m-chlorophenyl-hydrazone; how it was run: as §1
[28] = tested on: Pseudomonas aeruginosa; assay: Antimicrobial activity against Pseudomonas aeruginosa isolate 14 obtained from cystic fibrosis patients after 16 to 20 hrs by broth microdilution method; how it was run: as §2
[29] = tested on: Pseudomonas aeruginosa; assay: Antimicrobial activity against Pseudomonas aeruginosa isolate 15 obtained from cystic fibrosis patients after 16 to 20 hrs by broth microdilution method in presence of 120 uM carbonyl cyanide m-chlorophenyl-hydrazone; how it was run: as §1
[30] = tested on: Pseudomonas aeruginosa; assay: Antimicrobial activity against Pseudomonas aeruginosa isolate 15 obtained from cystic fibrosis patients after 16 to 20 hrs by broth microdilution method; how it was run: as §2
[31] = tested on: Pseudomonas aeruginosa; assay: Antimicrobial activity against Pseudomonas aeruginosa isolate 16 obtained from cystic fibrosis patients after 16 to 20 hrs by broth microdilution method in presence of 120 uM carbonyl cyanide m-chlorophenyl-hydrazone; how it was run: as §1
[32] = tested on: Pseudomonas aeruginosa; assay: Antimicrobial activity against Pseudomonas aeruginosa isolate 16 obtained from cystic fibrosis patients after 16 to 20 hrs by broth microdilution method; how it was run: as §2
[33] = tested on: Pseudomonas aeruginosa; assay: Antimicrobial activity against Pseudomonas aeruginosa isolate 17 obtained from cystic fibrosis patients after 16 to 20 hrs by broth microdilution method in presence of 120 uM carbonyl cyanide m-chlorophenyl-hydrazone; how it was run: as §3
[34] = tested on: Pseudomonas aeruginosa; assay: Antimicrobial activity against Pseudomonas aeruginosa isolate 17 obtained from cystic fibrosis patients after 16 to 20 hrs by broth microdilution method; how it was run: as §4
[35] = tested on: Pseudomonas aeruginosa; assay: Antimicrobial activity against Pseudomonas aeruginosa isolate 18 obtained from cystic fibrosis patients after 16 to 20 hrs by broth microdilution method in presence of 120 uM carbonyl cyanide m-chlorophenyl-hydrazone; how it was run: as §3
[36] = tested on: Pseudomonas aeruginosa; assay: Antimicrobial activity against Pseudomonas aeruginosa isolate 18 obtained from cystic fibrosis patients after 16 to 20 hrs by broth microdilution method; how it was run: as §4

O=C(N[C@H](CO)[C@H](O)c1ccc([N+](=O)[O-])cc1)C(Cl)Cl [CHLORAMPHENICOL]
MIC [1]: 64 µg/mL | MIC [2]: 256 µg/mL (≈ 792 µM) | MIC [3]: 256 µg/mL | MIC [4]: 256 µg/mL (≈ 792 µM) | MIC [5]: 64 µg/mL | MIC [6]: 256 µg/mL (≈ 792 µM) | MIC [7]: 32 µg/mL | MIC [8]: 32 µg/mL (≈ 99 µM) | MIC [9]: 32 µg/mL | MIC [10]: 32 µg/mL (≈ 99 µM) | MIC [11]: 8 µg/mL | MIC [12]: 8 µg/mL (≈ 24.8 µM) | MIC [13]: 8 µg/mL | MIC [14]: 8 µg/mL (≈ 24.8 µM) | MIC [15]: 32 µg/mL | MIC [16]: 32 µg/mL (≈ 99 µM) | MIC [17]: 16 µg/mL | MIC [18]: 16 µg/mL (≈ 49.5 µM) | MIC [19]: 8 µg/mL | MIC [20]: 32 µg/mL (≈ 99 µM) | MIC [21]: 32 µg/mL | MIC [22]: 32 µg/mL (≈ 99 µM) | MIC [23]: 8 µg/mL (≈ 24.8 µM) | MIC [24]: 8 µg/mL | MIC [25]: 8 µg/mL | MIC [26]: 32 µg/mL (≈ 99 µM) | MIC [27]: 8 µg/mL | MIC [28]: 16 µg/mL (≈ 49.5 µM) | MIC [29]: 8 µg/mL | MIC [30]: 8 µg/mL (≈ 24.8 µM) | MIC [31]: 8 µg/mL | MIC [32]: 8 µg/mL (≈ 24.8 µM) | MIC [33]: 8 µg/mL | MIC [34]: 8 µg/mL (≈ 24.8 µM) | MIC [35]: 32 µg/mL | MIC [36]: 32 µg/mL (≈ 99 µM)
